Some of the results follow. Activity calls are given as the source filed them.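 The calls were made as follows: active = average inhibition over triplicates above the hit cutoff set in the earlier primary screen (cut at about 25% in these data); inactive = the rest.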
These compounds were tested against ADP-ribosylation factor GTPase-activating protein 1 (Rattus norvegicus) (UniProt Q62848) (assay: ARFGAP1 inhibitor hit confirmation, biochemical, fluorescence polarization, triplicate (AID 651608;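 also: 0% = Arfgap1 plus ARF1-GTP with DMSO and 100% = wells lacking Arfgap1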)). Conditions: ARFGAP1-stimulated ARF1 GTP hydrolysis, GDP tracer FP; at 16.5 µM; active compounds read high.
Chain of ADP-ribosylation factor GTPase-activating protein 1 (Rattus norvegicus) (Q62848 whole entry, looked up, the tested form may be a part): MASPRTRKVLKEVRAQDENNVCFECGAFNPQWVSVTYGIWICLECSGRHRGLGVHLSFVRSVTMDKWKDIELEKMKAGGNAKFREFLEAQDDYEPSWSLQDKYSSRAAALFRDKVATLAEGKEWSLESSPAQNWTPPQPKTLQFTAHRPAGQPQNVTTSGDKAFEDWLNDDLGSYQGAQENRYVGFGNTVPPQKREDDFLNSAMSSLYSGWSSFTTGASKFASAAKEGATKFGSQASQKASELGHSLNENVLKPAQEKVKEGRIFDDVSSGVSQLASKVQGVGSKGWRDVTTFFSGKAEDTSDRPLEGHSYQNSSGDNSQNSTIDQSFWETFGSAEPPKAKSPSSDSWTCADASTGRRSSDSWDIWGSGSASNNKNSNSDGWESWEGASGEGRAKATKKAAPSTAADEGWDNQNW
Summary of the method: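 Assay system: purified rat Arfgap1 GAP domain with human ARF1; signal: GDP tracer fluorescence polarization; reagent: GTP-loaded human ARF1 missing its first 17 residues; benchmarks: high control wells lacking Arfgap1; medium: HEPES-based assay buffer at pH 7.5; incubation: reaction 120 min at 25 °C after 20 min pre-incubation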
For `Cc1ccc(NC(=O)c2ccc(Oc3ncccn3)cc2)cc1`, the inhibition was 1.89% (inactive). `Cn1c(=O)[nH]c(=O)c2c1nc(N1CCN(CCO)CC1)n2CCSc1nc2ccccc2s1` was tested, and the inhibition was -2.06% (inactive). In the case of `COc1ccc(C(N)c2csc(NC(=O)Nc3cccc(C(F)(F)F)c3)n2)cc1` (stereo not given), the inhibition was 19.2% (inactive). In the case of `Nc1ccc(S(=O)(=O)Nc2nccc(/C=C/c3ccc(Br)s3)n2)cc1`, the inhibition was -3.16% (inactive). `CN(C)CCNC(=O)c1ccc(-c2cn3c(-c4ccc(Oc5ccccc5)cc4)cnc3cn2)cc1` was tested, and the inhibition was 48.8% (active). With `CCOC(=O)C1CCN(C(c2cc3cc(C)cc(C)c3[nH]c2=O)c2nnnn2C2CCCCC2)CC1` (stereo not given) the inhibition was 0.48% (inactive). In the case of `COc1ccccc1OCC(=O)OCn1c(SC)nnc(C)c1=O`, the inhibition was 0.34% (inactive). For `OC(COc1cccc(OCC(O)CN2CCCC2)c1)CN1CCCC1` (stereo not given), the inhibition was 1.32% (inactive). `Cc1cc(C)cc(NC(=O)C2CCCN(S(=O)(=O)c3ccc4[nH]c(=O)ccc4c3)C2)c1` (stereo not given) was tested, and the inhibition was 0.48% (inactive). In the case of `O=C(CCc1ccccc1)Nc1ncc([N+](=O)[O-])s1`, the inhibition was -7.17% (inactive). With `CCOC(=O)c1ccc(Nc2cc3ccccc3c(=O)[nH]2)cc1` the inhibition was 9.83% (inactive). With `CCn1c(SCc2cc(=O)n3ccsc3n2)nc2ccccc21` the inhibition was -5.82% (inactive). For `CC1CCc2[nH]c3ccc(C(=O)N(C)CC(=O)Nc4cccc(F)c4)cc3c2C1` (stereo not given), the inhibition was 1.73% (inactive). `C#C[C@]1(O)CC[C@H]2[C@@H]3CCC4=CC(=O)CC[C@@H]4[C@H]3CC[C@@]21CC` was tested, and the inhibition was 4.82% (inactive). For `COc1cccc(CNc2nc(C(F)(F)F)nc3ccccc23)c1`, the inhibition was 8.01% (inactive).
